Test results published in ChEMBL document CHEMBL1130821 (Bioorg Med Chem Lett, 1998).
Starred links: 1 amine or outer side, 2 acyl side, 3 side chain; linkers in the order of their positions; H or OH if unused. Non-standard residues stand in square brackets, D forms with d. Residues, ends and D or L forms follow the SMILES beside them. X1 = O=C([C@@H]1C(Cc2ccccc2)CCN1[*:1])[*:2]; NMeF = CN[C@@H](Cc1ccccc1)C(=O)O

Tests used:
[1] = biological target: Substance-P receptor (Homo sapiens, UniProt P25103); assay: Compound was evaluated for affinity towards human tachykinin NK-1 receptor expressed in CHO cells; assay type: cell-based
Substance-P receptor, sequence (P25103 whole entry): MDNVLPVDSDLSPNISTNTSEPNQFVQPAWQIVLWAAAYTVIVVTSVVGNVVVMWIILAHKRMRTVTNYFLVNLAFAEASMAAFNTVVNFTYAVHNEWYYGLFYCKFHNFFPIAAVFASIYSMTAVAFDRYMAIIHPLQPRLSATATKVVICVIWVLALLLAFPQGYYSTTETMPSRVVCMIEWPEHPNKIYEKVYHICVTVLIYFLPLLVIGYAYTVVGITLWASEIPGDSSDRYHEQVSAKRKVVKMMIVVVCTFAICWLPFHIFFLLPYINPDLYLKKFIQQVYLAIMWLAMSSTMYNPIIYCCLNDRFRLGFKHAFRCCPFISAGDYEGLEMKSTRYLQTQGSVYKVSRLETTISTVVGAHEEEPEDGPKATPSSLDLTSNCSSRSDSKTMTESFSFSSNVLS

[2] = system: CHO; assay: Compound was evaluated for the blockade of NKA-induced (neurokinin A) IPs hydrolysis in CHO cells; assay type: functional, cell-based; conditions: Cricetulus griseus, read-out: pA2 (converted)
Outline: (§1)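 Intact CHO cells transfected with the human tachykinin NK-1 receptor. Antagonism of agonist-stimulated phosphoinositide (IP) hydrolysis is expressed as pA2, or as pKB where antagonism was uncompetitive.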

[3] = system: CHO; assay: Compound was evaluated for the blockade of [Pro]SP-induced IPs hydrolysis in CHO cells; assay type: functional, cell-based; conditions: Cricetulus griseus, read-out: pA2 (converted); outline: as §1
[4] = system: CHO; assay: Compound was evaluated for the blockade of [Pro]SP-induced cAMP formation in CHO cells; assay type: functional, cell-based; conditions: Cricetulus griseus, read-out: pA2 (converted)
Outline: (§2)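 Intact CHO cells transfected with the human NK-1 receptor. Antagonist inhibition of agonist-stimulated cAMP formation is reported as pA2, or as pKB for uncompetitive antagonism.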

[5] = system: CHO; assay: Compound was evaluated for the inhibition of cAMP formation on intact CHO cells expressing the human tachykinin NK-1 receptor; assay type: functional, cell-based; conditions: Cricetulus griseus; outline: as §2
[6] = system: CHO; assay: Compound was evaluated for the inhibition of IPs hydrolysis on intact CHO cells expressing the human tachykinin NK-1 receptor; assay type: functional, cell-based; conditions: Cricetulus griseus; outline: as §1

| Structure (SMILES) | Ki [1] | Kb [2] | Kb [3] | Kb [4] | EC50 [5] | EC50 [6] |
| --- | --- | --- | --- | --- | --- | --- |
| CC(C)C[C@@H](C(=O)N[C@@H](Cc1c[nH]c2ccccc12)C(N)=O)N1CC[C@@]2(CCCN2C(=O)[C@H](Cc2ccc(O)cc2)NC(=O)[C@H](Cc2ccccc2)NC(=O)[C@H](CCCCN)NC(=O)[C@H](CC(N)=O)NC(=O)[C@@H]2CCCN2C(=O)[C@H](CC(=O)O)NC(=O)[C@H](C)NC(=O)[C@@H]2CCC(=O)N2)C1=O | 56 nM | 12.6 nM | 63.1 nM | 15.8 nM |  |  |
| CSCC[C@H](NC(=O)[C@H](CC(C)C)NC(=O)CNC(=O)[C@@H](NC(=O)[C@H](Cc1ccccc1)NC(=O)[C@H](CO)NC(=O)[C@H](CC(=O)O)NC(=O)[C@@H](NC(=O)[C@H](CCCCN)NC(=O)[C@@H](N)Cc1c[nH]cn1)[C@@H](C)O)C(C)C)C(N)=O [NEUROKININ A] |  |  |  |  | 1240 nM | 8 nM |
| CN(C(=O)[C@@H]1CCCN1C(=O)[C@H](Cc1ccccc1)NC(=O)[C@H](Cc1ccccc1)NC(=O)[C@H](CCC(N)=O)NC(=O)[C@H](CCC(N)=O)NC(=O)[C@@H]1CCCN1C(=O)[C@H](CCCCN)NC(=O)[C@@H]1CCCN1C(=O)[C@@H](N)CCCN=C(N)N)[C@@H](Cc1ccccc1)C(=O)N[C@@H](Cc1c[nH]c2ccccc12)C(N)=O (H-RPKPQQFFP[NMeF]W-NH2) | 110 nM | 398 nM | 347 nM | 115 nM |  |  |
| CSCC[C@H](NC(=O)[C@H](CC(C)C)NC(=O)[C@@H]1CCCN1C(=O)[C@H](Cc1ccccc1)NC(=O)[C@H](Cc1ccccc1)NC(=O)[C@H](CCC(N)=O)NC(=O)[C@H](CCC(N)=O)NC(=O)[C@@H]1CCCN1C(=O)[C@H](CCCCN)NC(=O)[C@@H]1CCCN1C(=O)[C@@H](N)CCCN=C(N)N)C(N)=O | 1.1 nM |  |  |  | 10 nM | 1.2 nM |
| NCCCC[C@H](NC(=O)[C@@H]1CCCN1C(=O)[C@@H](N)CCCN=C(N)N)C(=O)N1CCC[C@H]1C(=O)N[C@@H](CCC(N)=O)C(=O)N[C@@H](CCC(N)=O)C(=O)N[C@@H](Cc1ccccc1)C(=O)N[C@@H](Cc1ccccc1)C(=O)N1CCC[C@H]1C(=O)N1CCC(Cc2ccccc2)[C@H]1C(=O)N[C@@H](Cc1c[nH]c2ccccc12)C(N)=O (some centres not stated) (H-RPKPQQFFP[X1]W-NH2) | 79 nM | 10 nM | 25.1 nM | 18.2 nM |  |  |
